Screening data from PubChem BioAssay.
STAT3 inh: inhibitors of IL-6 induced STAT3 signaling; U3A cells, IL-6 STAT3-luciferase reporter, luminescence; host cell line lacks STAT1; inhibition, % at 5.5 µM; 190,000 compounds, 0.89% hits; AID 862;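 active means inhibition above the mean inhibition across all screened compounds plus 3 SD, cut at about 44% in these data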
STAT3 activator: activators of IL-6 induced STAT3 signaling | activation (% of control), % at 5.6 µM | 190,000 compounds, 0.91% hits | U3A cells, IL-6 STAT3-luciferase reporter, luminescence; 100% = signal with IL-6 EC80 alone;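 active means activation above the screen-wide mean of compound activation plus 3 SD, cut at about 130% in these data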
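Detection: reporter luminescence signal / Assay system: STAT1-lacking human U3A cells, STAT3 luciferase reporter / Incubation: compound pre-incubation 1 h before IL-6, then 6 h stimulation at 37 °C / Control set: IL-6-only high control / Read-out: % activation relative to IL-6 control / Probe or stimulus: Interleukin-6, 33 ng/mL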
APP 5'UTR act: activates APP 5'UTR luciferase reporter; SH-SY5Y APP 5'UTR luciferase reporter, luminescence; zero percent = DMSO vehicle wells; activation, % at 2 µM; 190,000 compounds, 1% hits;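 active means activation above a set limit, based on mean plus 3 SD of controls, cut at about 140% in these data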
STAT1 blocker: reduces IFN-gamma driven STAT1 reporter signal | NIH 3T3 STAT1-luciferase reporter, luminescence | inhibition, % at 5.5 µM | 200,000 compounds, 0.35% hits | AID 920;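 active means inhibition above a set limit, the mean inhibition across all tested compounds plus 3 SD, cut at about 34% in these data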
NF-kB expr up: raises NF-kB expression in human neuronal cells | NF-kB reporter expression; hits give high values | fold change at 12.5 µM | 190,000 compounds, 1.6% hits | AID 1239; in the data active means fold change above about 3.3
STAT1 act: activators of IFN-gamma induced STAT1 signaling | NIH 3T3 STAT1-luciferase reporter, luminescence; 100% = IFN-gamma alone, no compound | AID 932 | activation (% of control), % at 5.5 µM | 200,000 compounds, 2.6% hits;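 active means activation above the screen-wide mean activation plus 3 SD, cut at about 130% in these data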
STAT1 activ conf: STAT1 activation, confirmation assay | activation (% of control), % at 5.7 µM | shares compounds with STAT1 act | NIH 3T3 STAT1-luciferase reporter, IFN-gamma potentiation, luminescence; 100% = IFN-gamma EC80 alone, no compound | 1,200 compounds, 97% hits | AID 1262;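 active means activation above a set limit carried over from the earlier primary STAT1 screen, cut at about 140% in these data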
NFkB act: counter-screen for STAT1 activators: NF-kappaB activation; shares compounds with STAT1 act; 1,200 compounds, 43% hits; activation (% of control), % at 5.7 µM; HEK293T NF-kB luciferase reporter, TNF-alpha stimulated, luminescence; 100% = TNF-alpha with vehicle only;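 active means activation above the mean of solvent-only control wells plus 3 SD, set per campaign, cut at about 130% in these data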;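 further: TNF-alpha given at a submaximal dose yielding about 80% of full reporter signal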
STAT3 act STAT1c: activates human STAT3, counter-screen to STAT1 activators. shares compounds with STAT1 act. U3A cells STAT3-luciferase reporter, IL-6, luminescence; cells lack STAT1; 100 = IL-6 alone, no compound effect. activation (% of control), % at 5.7 µM. 1,200 compounds, 46% hits. AID 1316;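 active means activation above the solvent-only control well mean plus 3 SD, set per plate batch, cut at about 110% in these data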;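 further: higher means more STAT3 reporter activation so hits are non-selective activators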
Large screens that a line does not name were inactive (follow-up assays come after a bar, where shown). Hits are enriched below; roughly 4.9% of the tested compounds scored in any of these assays.

COc1ccc([N+](=O)[O-])cc1N(CC(=O)N1CCCCC1)S(C)(=O)=O	none (no result: NF-kB expr up)
Cc1nn(-c2ccc(C(=O)O)cc2)c(N)c1-c1ccccc1	NF-kB expr up 4.9, STAT1 act 160 | STAT1 activ conf 200 | NFkB act 140 | STAT3 act STAT1c 139
CCCC(=O)Nc1nc(-c2ccc3c(c2)OCCO3)cs1	APP 5'UTR act 141, NF-kB expr up 4.5, STAT1 act 158 | STAT1 activ conf 181 | NFkB act 143 | STAT3 act STAT1c inactive
CC(=O)Oc1ccc(/C=N/NC(=S)Nc2ccccc2)cc1	NF-kB expr up 5.31, STAT1 act 160.5 | STAT1 activ conf 209.0 | NFkB act inactive | STAT3 act STAT1c inactive
COc1ccc2nc(-c3ccccc3)[nH]c2c1	APP 5'UTR act 177.9, NF-kB expr up 5.54, STAT1 act 153.3 | STAT1 activ conf 198.7 | NFkB act inactive | STAT3 act STAT1c inactive
NC(=S)Nc1ccc2cn[nH]c2c1	none
COc1ccccc1C(=O)Nc1nc(-c2ccc3c(c2)OCCO3)cs1	none
CCCC(=O)OCC(=O)Nc1ccc(N=Nc2ccccc2)cc1	NF-kB expr up 4.7, STAT1 act 155 | STAT1 activ conf 189 | NFkB act 137 | STAT3 act STAT1c 117
CCNC(=O)Nc1ccc(OC)cc1OC	none
CCN(CC)c1ccc(C=Nc2ccccc2)c(O)c1	none
Cc1ccc2nc(-c3ccc(NS(=O)(=O)c4ccc(F)c(F)c4)cc3)sc2c1	APP 5'UTR act 180, NF-kB expr up 6.5, STAT1 act 172 | STAT1 activ conf 217 | NFkB act 137 | STAT3 act STAT1c inactive
CCn1c(-c2ccccc2)csc1=Nc1ccc(O)cc1	APP 5'UTR act 152.3, STAT1 act 162.6 (no result: NF-kB expr up) | STAT1 activ conf 172.1 | NFkB act inactive | STAT3 act STAT1c 119.8
CCN(CC)c1ccc(/C=N/NC(=O)Nc2ccccc2)cc1	STAT1 act 161.7 (no result: NF-kB expr up) | STAT1 activ conf 173.2 | NFkB act 134.5 | STAT3 act STAT1c 122.5
O=C(Cc1csc(Nc2nc(=S)[nH]c3ccccc23)n1)NCc1ccccc1Cl	none
Cc1ccc(C(=O)Nc2ccc(-c3csc(C)n3)cc2)cc1	APP 5'UTR act 185.6, STAT1 act 163.5 | STAT1 activ conf 187.5 | NFkB act inactive | STAT3 act STAT1c inactive
CC(C)(C)OC(=O)N/N=C\C=C\c1ccc2c(c1)OCO2	STAT1 act 158 (no result: APP 5'UTR act) | STAT1 activ conf 185 | NFkB act inactive | STAT3 act STAT1c 111
COc1ccc(-c2noc(-c3cccc(Cl)c3)n2)cc1OC	none
O=C(O)c1ccccc1C(=O)Nc1ccc(-c2csc(-c3ccccc3)n2)cc1	STAT1 act 157.4 | STAT1 activ conf 141.4 | NFkB act inactive | STAT3 act STAT1c inactive
CN(CCC1CCCCO1)C(=O)CCc1nnc(C2CCCCC2)o1 (centres undefined)	none
COc1ccccc1OCCn1c(=O)sc2ccccc21	none
COc1cc(NC(=O)c2csc3c2CCCC3)ncn1	NF-kB expr up 3.3, STAT1 act 171 | STAT1 activ conf 193 | NFkB act inactive | STAT3 act STAT1c inactive
O=C1OC(c2ccccc2)=C/C1=C/N1CCCCC1	STAT1 act 170.5 | STAT1 activ conf 160.1 | NFkB act inactive | STAT3 act STAT1c 116.6
S=C(NCc1ccco1)NCC1CCCO1 (centres undefined)	none
Fc1ccccc1Nc1n[nH]c(=S)s1	none
COc1cccc2cc(C(N)=O)/c(=N/NC(=O)COc3ccc(Cl)cc3)oc12	none
Cc1csc2ncc(C(=O)NCc3ccco3)c(=O)n12	none
CCOC(=O)c1sc2nc(-c3cccnc3)ccc2c1N	APP 5'UTR act 156, NF-kB expr up 8.2, STAT1 act 176 | STAT1 activ conf 251 | NFkB act 141 | STAT3 act STAT1c 115
Cc1cc(Br)cc2cn[nH]c12	none
C=CCn1c(SCC(N)=O)nc2scc(-c3ccc(C)o3)c2c1=O	APP 5'UTR act 166.6, STAT1 act 155.4 | STAT1 activ conf 201.9 | NFkB act 137.6 | STAT3 act STAT1c 128.5
CCOc1ccc(NC(=O)c2csc3c2CCCC3)cc1	NF-kB expr up 3.9, STAT1 act 171 | STAT1 activ conf 198 | NFkB act 139 | STAT3 act STAT1c inactive
Clc1cccc(-c2nnc(-c3ccccc3)o2)c1	APP 5'UTR act 136.5, NF-kB expr up 8.8, STAT1 act 155.8 | STAT1 activ conf 208.7 | NFkB act inactive | STAT3 act STAT1c inactive
CNC(=O)c1c(Br)cnn1-c1ccc(C)cc1	STAT1 act 152 | STAT1 activ conf 180 | NFkB act inactive | STAT3 act STAT1c 116
Cc1ccc(C)c(/C(O)=C2\C(=O)C(=O)N(CCCN3CCOCC3)C2c2cccnc2)c1 (centres undefined)	none
COc1cccc2[nH]c3c(N4CCN(Cc5ccc6c(c5)OCO6)CC4)ncnc3c12	none
Cc1ccc(N/C=C(/C#N)c2ccsc2)cc1C	NF-kB expr up 5.23, STAT1 act 193.0 | STAT1 activ conf 234.7 | NFkB act 156.2 | STAT3 act STAT1c 125.0
C=CCn1c(NCc2ccc(N(C)C)cc2)nc2ccccc21	none
COC(=O)/C(C#N)=C/c1ccc(OC(=O)c2ccccn2)cc1	none
Cc1cccc(Nc2nc(-c3ccccn3)cs2)n1	APP 5'UTR act 210.5, NF-kB expr up 5.63, STAT1 act 191.1 | STAT1 activ conf 270.7 | NFkB act 139.4 | STAT3 act STAT1c inactive
O=[N+]([O-])c1ccccc1N/N=C/c1ccc2c(c1)OCO2	APP 5'UTR act 139, STAT1 act 152 | STAT1 activ conf 226 | NFkB act inactive | STAT3 act STAT1c 117
CNC(=O)c1c(Cl)cnn1-c1ccc(C)cc1	STAT1 act 161 | STAT1 activ conf 164 | NFkB act 138 | STAT3 act STAT1c 114
c1ccc2c(-c3nnc(SCc4cn5ccccc5n4)o3)c[nH]c2c1	none
c1csc(C2=NNC(=NC3CCCCC3)SC2)c1	APP 5'UTR act 137.0, STAT1 act 155.1 | STAT1 activ conf 167.6 | NFkB act inactive | STAT3 act STAT1c inactive
Cc1cccc(-c2noc(Cc3ccc(Cl)cc3)n2)c1	none
CCOC(=O)C1(Cc2ccccc2C(F)(F)F)CCN(CC2CC2)CC1	none
